Laboratory results from ChEMBL document CHEMBL1123210, “Cycloheximide analogues as potential anticonvulsants” (J Med Chem, 1986).
Calls of active or inactive are those of the source.

Tests used:
[1] = test system: Mus musculus; experiment: Number of mice exhibiting toxicity out of four (4) mice in repeated subcutaneous pentylenetetrazole seizure test was measured by using rotarod test; assay type: organism-based; conditions: in vivo
In short: (§1)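 Neurotoxicity was scored in the rotorod test in mice given doses up to 600 mg/kg. The value is the number of animals out of four showing toxicity. It was recorded for both the initial screen and the repeat pentylenetetrazol screen.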

[2] = species on record: Mus musculus; experiment: Number of mice exhibiting toxicity out of four (4) mice was measured by using rotarod test.; assay type: organism-based; conditions: in vivo; in short: as §1
[3] = test system: Mus musculus; experiment: (§2) Compound was tested for the lowest dose which protected half of the mice in pentylenetetrazole seizure test 0.5 hr after ip administration of the compound; assay type: functional
In short: (§3)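 This was a repeat of the subcutaneous pentylenetetrazol screen in mice (85 mg/kg s.c.). Endpoint was prevention of clonic seizures, four animals per dose at 30, 100, 300 or 600 mg/kg. The value is the lowest dose at which at least half of the four animals were protected.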

[4] = test system: Mus musculus; experiment: Inhibition of subcutaneous pentylenetetrazole induced seizures in mice 4 hr following i.p. administration; Inactive.; assay type: functional, organism-based
[5] = test system: Mus musculus; experiment: Compound was tested for maximal electroshock seizure test in mice 0.5 hr after administration; IA is Inactive; assay type: functional, organism-based
[6] = test system: Mus musculus; experiment: Inhibition of maximal electroshock induced seizures in mice 4 hr after administration; Inactive.; assay type: functional, organism-based
[7] = test system: Mus musculus; experiment: (§4) Compound was tested for subcutaneous pentylenetetrazole seizure test in mice after administration intraperitoneally at 0.5h.; assay type: functional
[8] = test system: Mus musculus; experiment: as §4; assay type: functional; remark: listed apart in the source
In short: (§5)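 Mice, four per dose level, screened at 30, 100, 300 and 600 mg/kg and read at 0.5 h and 4 h after dosing. End point is prevention of minimal threshold (clonic) seizures induced by pentylenetetrazol 85 mg/kg sc. Activity is the lowest dose at which at least one of four animals is protected.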

[9] = test system: Mus musculus; experiment: (§6) Compound was tested for maximal electroshock seizure test in mice 0.5 hr after administration.; assay type: functional
In short: (§7)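 Mice, four per dose level, screened at 30, 100, 300 and 600 mg/kg and read at 0.5 h and 4 h after dosing. End point is prevention of tonic hindlimb extension after maximal electroshock. Activity is the lowest dose at which at least one of four animals is protected.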

[10] = test system: Mus musculus; experiment: (§8) Compound was tested for the lowest dose which protected half of the mice in pentylenetetrazole seizure test 4 hr after ip administration of the compound; assay type: functional
In short: (§9)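 Repeat pentylenetetrazol screen (85 mg/kg sc, clonic seizure end point) in four mice per dose, at 30, 100, 300 and 600 mg/kg, read at 0.5 h and 4 h. The value is the lowest dose at which at least half of the four animals were protected. A few cases were rescreened at 100, 250, 450 and 600 mg/kg or used only three animals.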

[11] = test system: Mus musculus; experiment: (§10) Compound was tested for maximal electroshock seizure test in mice 4 hr after administration; IA is Inactive; assay type: functional, organism-based; in short: as §7
[12] = test system: Mus musculus; experiment: as §2; assay type: functional; in short: as §9; remark: listed apart in the source
[13] = test system: Mus musculus; experiment: (§11) Compound was tested for subcutaneous pentylenetetrazole seizure test in mice after administration intraperitoneally at 4h.; assay type: functional; in short: as §5
[14] = test system: Mus musculus; experiment: as §8; assay type: functional; in short: as §3; remark: listed apart in the source
[15] = test system: Mus musculus; experiment: as §11; assay type: functional; remark: listed apart in the source
[16] = test system: Mus musculus; experiment: Compound was tested for subcutaneous pentylenetetrazole seizure test in mice after administration intraperitoneally at 0.5 hr; IA is Inactive; assay type: functional, organism-based
[17] = test system: Mus musculus; experiment: as §6; assay type: functional; remark: listed apart in the source
[18] = test system: Mus musculus; experiment: Compound was tested for the lowest dose which protected half of the mice in pentylenetetrazole seizure test 4 hr after ip administration of the compound; IA is Inactive; assay type: functional, organism-based; in short: as §3
[19] = test system: Mus musculus; experiment: as §10; assay type: functional, organism-based; remark: listed apart in the source
[20] = test system: Mus musculus; experiment: Compound was tested for subcutaneous pentylenetetrazole seizure test in mice after administration intraperitoneally at 4h.; IA is Inactive; assay type: functional, organism-based
[21] = test system: Mus musculus; experiment: Compound was tested for maximal electroshock seizure test in mice 0.5 hr after administration; IA is Inactivev; assay type: functional, organism-based
[22] = test system: Mus musculus; experiment: Compound was tested for maximal electroshock seizure test in mice 4 hr after administration.; assay type: functional
[23] = test system: Mus musculus; experiment: Compound was tested for the lowest dose which protected half of the mice in pentylenetetrazole seizure test 0.5 hr after ip administration of the compound; IA is Inactive; assay type: functional, organism-based; in short: as §3

Compound `O=C1CC(C[C@@H](O)C2CCCC[C@@H]2O)CC(=O)N1` (stereo not given in full) has a Toxicity [1] of 0, a Toxicity [2] of 0 and a scMet [3] of 600 mg/kg. For the same compound, the scMet [4] was “inactive”, the MES [5] was “inactive” and the MES [6] was “inactive”. For the same compound, the scMet [7] was 100 mg/kg.
For `C[C@@H]1CC([C@H](O)CC2CC(=O)NC(=O)C2)C(=O)[C@@H](C)C1` (stereo not given in full), the scMet [8] was 100 mg/kg, the Toxicity [1] was 0 animals and the Toxicity [2] was 1. The MES [9] was 600 mg/kg, the scMet [10] was 300 mg/kg and the MES [11] was “inactive”. It also gave a scMet [12] of 100 mg/kg and a scMet [13] of 300 mg/kg.
`C[C@H]1CC([C@H](O)CC2CC(=O)NC(=O)C2)[C@@H](O)[C@@H](C)C1` (stereo not given in full) showed a Toxicity [1] of 0, a Toxicity [2] of 1 and a scMet [3] of 100 mg/kg. The scMet [14] was 600 mg/kg, the MES [5] was “inactive” and the MES [6] was “inactive”. It also gave a scMet [7] of 100 mg/kg and a scMet [15] of 600 mg/kg.
In the case of `C[C@H]1CCC(=O)C(C(=O)CC2CC(=O)NC(=O)C2)C1` (stereo not given in full), the scMet [16] was “inactive”, the scMet [4] was “inactive” and the MES [5] was “inactive”. For the same compound, the MES [6] was “inactive”.
In the case of `CC(=O)O[C@H](CC1CC(=O)N(C)C(=O)C1)C1C[C@@H](C)C[C@H](C)C1=O` (stereo not given in full), the scMet [16] was “inactive”, the scMet [4] was “inactive” and the MES [5] was “inactive”. The MES [6] was “inactive”.
In the case of `C[C@H]1CC[C@H](O)C([C@H](O)CC2CC(=O)N(C)C(=O)C2)C1` (stereo not given in full), the MES [17] was 600 mg/kg, the Toxicity [2] was 4 and the scMet [16] was “inactive”. For the same compound, the scMet [4] was “inactive” and the MES [6] was “inactive”.
`C[C@H]1CC[C@H](O)C([C@H](O)CC2CC(=O)NC(=O)C2)C1` (stereo not given in full) showed a Toxicity [1] of 0, a Toxicity [2] of 0 and a scMet [3] of 30 mg/kg. The MES [5] was “inactive”, the MES [6] was “inactive” and the scMet [7] was 30 mg/kg. The scMet [15] was 600 mg/kg and the MES [18] was “inactive”.
Compound `C[C@@H]1CCC(=O)C(C(=O)CC2CC(=O)NC2=O)C1` (stereo not given in full) has a Toxicity [1] of 1, an MES [17] of 600 mg/kg and a Toxicity [2] of 2. For the same compound, the scMet [3] was 600 mg/kg, the scMet [4] was “inactive” and the MES [6] was “inactive”. The scMet [7] was 600 mg/kg.
For `C[C@H]1CC([C@H](O)CC2CC(=O)N(Cc3ccccc3)C(=O)C2)[C@@H](O)[C@@H](C)C1` (stereo not given in full), the scMet [16] was “inactive”, the scMet [4] was “inactive” and the MES [5] was “inactive”. For the same compound, the MES [6] was “inactive”.
For `CC1CCCC(C(=O)CC2CC(=O)N(C)C(=O)C2)C1=O` (stereo in doubt; 2g), the MES [17] was 600 mg/kg and the MES [6] was “inactive”.
`C[C@H]1CCCC([C@H](O)CC2CC(=O)N(C)C(=O)C2)[C@H]1O` (stereo not given in full) was tested, and the MES [17] was 600 mg/kg, the Toxicity [2] was 0 and the scMet [16] was “inactive”. The scMet [4] was “inactive” and the MES [19] was “inactive”.
In the case of `CN1C(=O)CC(CC(=O)C2CCCCC2=O)CC1=O` (stereo in doubt; 2e), the scMet [16] was “inactive”, the scMet [4] was “inactive” and the MES [5] was “inactive”. For the same compound, the MES [6] was “inactive”.
With `O=C1CC(CC(=O)C2CCCCC2=O)CC(=O)N1` (stereo not given) the Toxicity [2] was 0, the scMet [3] was 600 mg/kg and the scMet [4] was “inactive”. For the same compound, the MES [5] was “inactive”, the MES [6] was “inactive” and the scMet [7] was 600 mg/kg.
`CN1C(=O)CC(C[C@@H](O)C2CCCC[C@@H]2O)CC1=O` (stereo not given in full) was tested, and the scMet [16] was “inactive”, the scMet [4] was “inactive” and the MES [5] was “inactive”. For the same compound, the MES [6] was “inactive”.
For `O=C1CC(CC(=O)C2CCCCC2=O)C(=O)N1` (stereo not given), the Toxicity [1] was 0, the Toxicity [2] was 0 and the scMet [3] was 600 mg/kg. For the same compound, the scMet [20] was “inactive”, the MES [5] was “inactive” and the MES [6] was “inactive”. The scMet [7] was 600 mg/kg.
In the case of `C[C@H]1CC(C(=O)CC2CC(=O)NC(=O)C2)C(=O)[C@@H](C)C1` (stereo not given in full), the scMet [16] was “inactive”, the scMet [4] was “inactive” and the MES [5] was “inactive”. For the same compound, the MES [6] was “inactive”.
In the case of `C[C@H]1CCC(=O)C(C(=O)CC2CC(=O)N(C)C(=O)C2)C1` (stereo not given in full), the scMet [16] was “inactive”, the scMet [4] was “inactive” and the MES [5] was “inactive”. The MES [6] was “inactive”.
Work on `C[C@H]1CCCC(C(=O)CC2CC(=O)NC(=O)C2)C1=O` (stereo not given in full) yielded a Toxicity [1] of 0, a Toxicity [2] of 0 and an MES [3] of 100 mg/kg. For the same compound, the scMet [4] was “inactive”, the MES [5] was “inactive” and the MES [6] was “inactive”. The scMet [7] was 300 mg/kg.
`C[C@@H]1CC(C(=O)CC2CC(=O)N(C)C(=O)C2)C(=O)[C@@H](C)C1` (stereo not given in full) was tested, and the Toxicity [1] was 1, the Toxicity [2] was 1 and the scMet [3] was 600 mg/kg. For the same compound, the scMet [4] was “inactive”, the MES [21] was “inactive” and the MES [22] was 600 mg/kg. For the same compound, the scMet [7] was 600 mg/kg.
With `C[C@H]1CC([C@H](O)CC2CC(=O)N(C)C(=O)C2)[C@@H](O)[C@@H](C)C1` (stereo not given in full) the MES [17] was 600 mg/kg, the Toxicity [2] was 0 and the scMet [16] was “inactive”. The scMet [4] was “inactive” and the MES [6] was “inactive”.
For `C[C@@H]1CC(C2CC(CC(=O)NCc3ccccc3)CC(=O)O2)[C@@H](O)[C@@H](C)C1` (stereo not given in full), the scMet [16] was “inactive”, the scMet [4] was “inactive” and the MES [5] was “inactive”. For the same compound, the MES [6] was “inactive”.
`C[C@@H]1CCc2c(c(CC3CC(=O)NC(=O)C3)nn2-c2ccccc2)C1` was tested, and the Toxicity [2] was 0, the MES [23] was “inactive” and the scMet [16] was “inactive”. The MES [5] was “inactive”, the MES [6] was “inactive” and the scMet [15] was 30 mg/kg.
